Arrestin-AP2 inh = inhibitors of beta-arrestin/AP2 binding, primary screen, biochemical, GPCR trafficking, flow cytometry. beta-arrestin 1 C-terminal peptide binding to AP2 beta2-adaptin appendage (human). FITC-arrestin peptide / GST-AP2 beads; AP2 beta2 appendage carries R879A mutation. inhibition, % at 10 µM. actives 0.31% (n = 340,000). AID 504490, 2011;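 active = inhibition above a set limit, near 3 SD of compounds lacking own fluorescence, cut at about 54% in these data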;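 also: plate controls were DMSO wells for no effect and 5 µM unlabelled arrestin peptide for full effect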
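System: GST-tagged AP2 beta2-adaptin appendage (R879A) on 4 µm glutathione beads / Reagent: FITC-arrestin peptide, 50 nM / Detection: HyperCyt-sampled flow cytometry, FL1 channel, ex 488/em 535 nm / Timing: 12 min plus 1 h, RT / Buffer or medium: PBS plus Tween 20 (0.05%) and BSA (0.1%)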
B2AR ag = beta2AR agonists driving receptor internalization, primary screen, cell-based, FAP fluorogen, flow cytometry | Am2.2-beta2AR cells | response, % (test concentration not listed) | AID 504454, 2011 | actives 0.43% (n = 340,000);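 active = response above a set limit, near 3 SD of response in nonfluorescent compounds, cut at about 42% in these data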
Rin1 Abl inh = inhibitors of Rin1-Abl protein binding, primary screen, biochemical, TR-FRET. Tyrosine-protein kinase ABL1 (Homo sapiens) + Ras and Rab interactor 1 (Homo sapiens), …. inhibition, % at 7.35 µM. actives 0.4% (n = 360,000); in the data active = inhibition above about 5%, passing the limit was not always enough
Target sequence (P00519 whole entry, looked up): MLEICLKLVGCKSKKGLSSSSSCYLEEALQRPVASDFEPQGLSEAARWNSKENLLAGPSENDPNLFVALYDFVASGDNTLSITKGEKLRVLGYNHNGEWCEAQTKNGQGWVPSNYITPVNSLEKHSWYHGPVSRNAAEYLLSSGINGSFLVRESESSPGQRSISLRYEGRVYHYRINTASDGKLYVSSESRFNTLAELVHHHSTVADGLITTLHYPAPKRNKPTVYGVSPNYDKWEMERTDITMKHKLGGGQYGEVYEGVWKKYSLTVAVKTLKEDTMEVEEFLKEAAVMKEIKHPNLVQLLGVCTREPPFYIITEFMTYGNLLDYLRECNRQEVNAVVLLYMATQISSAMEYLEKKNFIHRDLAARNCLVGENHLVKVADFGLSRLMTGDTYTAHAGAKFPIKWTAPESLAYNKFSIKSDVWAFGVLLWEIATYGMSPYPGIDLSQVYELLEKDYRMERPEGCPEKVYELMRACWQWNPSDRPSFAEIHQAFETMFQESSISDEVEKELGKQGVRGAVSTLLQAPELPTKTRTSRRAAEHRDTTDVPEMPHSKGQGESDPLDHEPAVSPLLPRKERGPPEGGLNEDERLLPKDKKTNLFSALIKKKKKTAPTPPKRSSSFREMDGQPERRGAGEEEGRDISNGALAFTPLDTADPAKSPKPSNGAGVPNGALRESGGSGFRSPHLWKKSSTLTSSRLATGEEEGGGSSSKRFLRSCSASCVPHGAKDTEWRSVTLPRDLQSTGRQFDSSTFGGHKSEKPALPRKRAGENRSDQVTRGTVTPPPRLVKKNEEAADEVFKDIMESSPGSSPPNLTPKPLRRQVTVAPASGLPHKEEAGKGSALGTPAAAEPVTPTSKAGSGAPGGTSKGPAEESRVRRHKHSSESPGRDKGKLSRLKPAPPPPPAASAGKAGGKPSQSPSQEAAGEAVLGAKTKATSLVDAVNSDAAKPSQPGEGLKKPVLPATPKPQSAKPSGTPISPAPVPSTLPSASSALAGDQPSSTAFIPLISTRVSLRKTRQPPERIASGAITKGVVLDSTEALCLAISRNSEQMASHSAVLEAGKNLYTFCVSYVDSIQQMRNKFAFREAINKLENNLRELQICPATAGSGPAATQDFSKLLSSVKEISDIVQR
Target sequence (Q13671 whole entry, looked up): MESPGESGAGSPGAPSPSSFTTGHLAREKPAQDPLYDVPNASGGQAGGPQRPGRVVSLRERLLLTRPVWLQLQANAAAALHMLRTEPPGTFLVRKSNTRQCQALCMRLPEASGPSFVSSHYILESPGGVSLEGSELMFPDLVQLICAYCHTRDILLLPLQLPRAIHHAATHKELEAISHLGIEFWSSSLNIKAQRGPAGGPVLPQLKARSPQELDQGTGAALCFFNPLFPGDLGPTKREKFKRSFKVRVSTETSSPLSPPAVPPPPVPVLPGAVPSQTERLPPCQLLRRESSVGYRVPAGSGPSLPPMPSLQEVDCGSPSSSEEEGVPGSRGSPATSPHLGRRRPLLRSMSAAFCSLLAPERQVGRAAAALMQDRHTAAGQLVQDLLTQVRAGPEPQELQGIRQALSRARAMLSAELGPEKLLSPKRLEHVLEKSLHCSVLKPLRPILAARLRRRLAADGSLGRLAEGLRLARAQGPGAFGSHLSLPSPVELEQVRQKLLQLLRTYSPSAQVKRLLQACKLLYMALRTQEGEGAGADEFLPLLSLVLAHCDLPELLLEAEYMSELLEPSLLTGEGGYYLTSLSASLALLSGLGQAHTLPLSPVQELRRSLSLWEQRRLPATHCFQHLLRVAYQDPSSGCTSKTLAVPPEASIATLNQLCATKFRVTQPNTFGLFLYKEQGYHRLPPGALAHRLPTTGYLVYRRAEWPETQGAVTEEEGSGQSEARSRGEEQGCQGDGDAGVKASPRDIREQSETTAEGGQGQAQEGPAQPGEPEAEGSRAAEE
ABHD5-PLIN5 inh = ABHD5-PLIN5 interaction inhibitors, primary screen, cell lysate, split luciferase complementation, luminescence | Perilipin-5 (Homo sapiens) + 1-acylglycerol-3-phosphate O-acyltransferase ABHD5 (Homo … | Split G. princeps luciferase complementation, 4 h | inhibition, % at 4 µM | actives 0.78% (n = 360,000) | AID 602281, 2012;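 active = inhibition above the mean inhibition across every tested compound plus 3 SD, cut at about 22% in these data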;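 also: 0% = DMSO only wells and the 100% control is not disclosed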
MBD2 inh = inhibitors of MBD2 binding to methylated DNA, primary screen, biochemical, TR-FRET, DNA-binding domain, human | Methyl-CpG-binding domain protein 2 (Homo sapiens), Q9UBB5 | MBD2 binding to methylated oligonucleotide | inhibition, % at 4.4 µM | actives 0.31% (n = 370,000); in the data active = inhibition above about 13%
UHRF1 MBD2 ctr = UHRF1 methylated DNA binding inhibitors, primary screen, counter-screen for MBD2 inhibitor project, biochemical, TR-FRET, human UHRF1, single concentration; inhibition, % at 4.4 µM; AID 687016, 2013; E3 ubiquitin-protein ligase UHRF1 (Homo sapiens), Q96T88; UHRF1 binding to methylated oligo; actives 0.75% (n = 370,000); in the data active = inhibition above about 21%;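 also: UHRF1 SRA domain binding a hemimethylated CpG hairpin DNA probe; 0% = median of test compound wells and 100% = reference inhibitor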
Beta2AR ag CP1 = beta2AR agonists via receptor internalization, confirmation, cell-based, FAP fluorogen, flow cytometry, single point, cherry pick 1; shares compounds with B2AR ag; Am2.2-beta2AR cells, FAP surface receptor; stronger effect = lower value; percent response (surface receptor), % at 10 µM; actives 25% (n = 1,100); AID 540358, 2011;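 active = surface receptor percent response at or below 58%, roughly 3 SD from nonfluorescent compounds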
B2AR FAP counter = fluorescence artifact in beta-2AR agonist FAP counterscreen | AID 588765 | shares compounds with B2AR ag | calls only at 10 µM | Am2.2 cells, FAP fluorogen flow cytometry; stronger effect = lower value | 1,100 tested, under 10 active;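 active = percent response below a set limit in fluorescence channel 1 and below 50% in channel 8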
The depositor's hits bear a star; i = inactive; x = not tested or not shown; ! = not active in a repeat. An excerpt weighted towards active compounds, which were near 2.5% of everything screened.

SMILES	Arrestin-AP2 inh	B2AR ag	Rin1 Abl inh	ABHD5-PLIN5 inh	MBD2 inh	UHRF1 MBD2 ctr	Beta2AR ag CP1	B2AR FAP counter
Cc1ccc(CNC(=O)O[C@H]2CC[C@@]34CCCN3C(=O)CCC[C@H]4[C@H]2C)cc1	x	x	x	x	-5	-2	x	x
Cc1cc(NC(=O)/C=C/c2cccc(F)c2)n(-c2nc3ccccc3[nH]2)n1	25	-15	1	3	3	2	x	x
O=C(CCc1ccccc1)N[C@H]1[C@@H](OC(=O)c2cnccn2)CCC[C@@]12C(=O)N(Cc1ccccc1)c1ccccc12	x	x	x	x	-8	0	x	x
CCC1(c2ccccc2)NC(=O)N(CC(=O)N(C)Cc2c(F)cccc2Cl)C1=O (centres undefined)	17	82*	1	0	1	0	101	i
COc1cc(C(=O)Nc2nc3ccc(S(C)(=O)=O)cc3s2)cc(OC)c1C	-1	10	-9	4	10	20	x	x
COc1ccc(OC)c(S(=O)(=O)N(C)CC(=O)N2CCN(c3cccc(Cl)c3)CC2)c1	0	-5	-1	2	3	1	131	i
CN(CC(=O)Nc1ccccc1Br)C(=O)c1cccc(S(=O)(=O)NCc2ccccc2)c1	-4	2	-2	-2	2	2	x	x
COc1ccc2c(c1)CCCN2C(=O)C1CCCN(S(=O)(=O)c2ccc(C)c(C)c2)C1 (centres undefined)	x	x	x	x	3	2	x	x
O=C1N/C(=N/O)S/C1=C/c1cccc([N+](=O)[O-])c1	5	3	-1	3	-5	-4	x	x
Fc1ccc(Nc2nc(NCc3ccco3)c3ccccc3n2)cc1	30	33	5	9	0	3	60	i
COc1ccccc1-c1nnc(SCC(=O)Nc2c(Cl)cccc2Cl)o1	4	-4	-2	-3	-4	1	x	x
COc1ccc([C@H]2OC(=O)C[C@H]2C(=O)N2CCN(C(=O)C3CCCO3)CC2)cc1OC (some centres undefined)	x	x	x	x	-5	0	x	x
CC(=O)NN1C(=O)/C(=C\c2ccc(Br)o2)SC1=S	-7	-110	1	2	-5	0	x	x
CCOc1ccc(CNC(=O)c2ccc(NC(=O)C3=CSCCO3)cc2)cc1	7	105*	-3	-8	7	1	21*	i
O=C1CC(c2cc(Br)ccc2F)c2cc3c(cc2N1)CCC3 (centres undefined)	-6	56*	1	5	x	x	95	i
COC(=O)[C@]12C[C@H](CC(=O)NCc3ccccc3)C(=O)N(Cc3cccc4ccccc34)C1=C[C@H](C1CCCC1)O[C@@H]2C	x	x	x	x	-4	3	x	x
O=C(NCc1ccccc1)C1(C(=O)C2CC2)CC(c2ccccn2)=NO1 (centres undefined)	x	x	x	x	-1	2	x	x
C=CC[C@@H]1NN2C(=O)[C@@H](CCCC)[C@@H]3c4cc5ccccc5cc4C=NN3[C@@H]2c2cc3ccccc3cc21	x	x	x	x	0	0	x	x
O=C1CCC[C@H]2C[C@H](NCc3ccc(Cl)cc3)CC[C@]23CCCN13	x	x	x	x	0	1	x	x
O=C(CSc1ccc(Cl)cc1)Nc1ccccc1N1CCN(C(=O)c2ccccc2)CC1	8	43*	-3	-6	-1	-3	65	i
Cc1c(C)n(C)c2ccc(C(=O)NCCc3ccco3)cc12	-12	-1	3	12	0	-3	x	x
O=C1/C(=C/c2cccs2)CCC/C1=C\c1cccs1	3	-12	2	6	1	9	x	x
COc1ccccc1Nc1nn2c(=O)c3ccc(C(=O)NCc4cccnc4)cc3nc2s1	2	55*	0	5	x	x	97	i
CCc1ccc(C(=O)Nc2ccc(S(=O)(=O)Nc3nc(C)cc(C)n3)cc2)o1	-2	54*	2	14	-4	1	105	i
O=C(/C=C/c1ccc(F)cc1)NC(=S)Nc1ccccc1	-3	1	2	0	-1	0	x	x
SMILES	Arrestin-AP2 inh	B2AR ag	Rin1 Abl inh	ABHD5-PLIN5 inh	MBD2 inh	UHRF1 MBD2 ctr	Beta2AR ag CP1	B2AR FAP counter
Nc1c(Cl)cnn(-c2ccccc2)c1=O	-16	-5	-1	0	3	1	112	i
O=C(CSc1nc(O)c(-c2ccccc2)c(=O)[nH]1)N1CCOCC1	-46	6	-2	-7	3	0	x	x
CC(=O)c1cccc(NC(=O)COC(=O)c2ccc(S(C)(=O)=O)c([N+](=O)[O-])c2)c1	19	68*	2	13	-4	0	99	i
COc1cc(C(=O)NCC(=O)OCC(=O)Nc2nnc(-c3ccccc3)o2)cc(OC)c1OC	0	-5	1	-3	-6	-4	x	x
C=CCSc1nc2ccccc2n1C(=O)/C=C/c1ccc(OC)c(OC)c1	2	34	-2	9	2	0	x	x
CNCc1ccccc1Sc1cc(O)ccc1O	24	68*	1	7	-2	-3	89	i
C=CC[C@@H]1NN2C(=O)[C@@H](CCCC)[C@@H]3c4ccccc4C=NN3[C@@H]2c2ccccc21	x	x	x	x	-1	0	x	x
Cc1cccc(-c2cccc3c4c([nH]c23)[C@@H]2C[C@H](N(C)C(=O)c3cccc(Cl)c3)[C@H]([C@H](C)O)CN2CC4)c1	x	x	x	x	0	4	x	x
O=C(NC1CCCCN(Cc2cccc(F)c2)C1=O)c1ccc(-c2ccccc2)cc1 (centres undefined)	x	x	x	x	2	2	x	x
COCCc1ncc(CN2CCC(C(=O)Nc3ccc(-n4cccn4)cc3)CC2)cn1	-11	50*	6	-2	3	0	30*	i
Brc1ccc(-c2nnc(Cc3ccccc3)o2)cc1	-16	-14	2	-7	2	14	133	i
COc1ccc2nc(NC(=O)CSc3nnc(N)s3)sc2c1	-10	75*	2	-5	1	-2	78	i
CCc1ccc(CN(C)C(=O)c2cc(COc3cncc(Cl)c3)on2)cc1	x	x	-2	-3	-4	-2	106	i
CCCCOC(=O)/C=C\C(=O)OCCCC	-1	-11	-1	7	0	4	x	x
